Reference: ChEMBL document CHEMBL1138254, “Stereoselective synthesis and cytotoxicity of a cancer chemopreventive naphthoquinone from Tabebuia avellanedae” (Bioorg Med Chem Lett, 2007)

Experiments:
[1] = Cytotoxicity against human MPC5 cells assessed as cell viability by tryptan blue staining method; type: cell-based; details: MPC-5
Outline: (§1)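 Human normal cell lines were treated with compound: Fb (skin), Hc (liver), MPC-5 (lung) and IE (colon). Viability was assessed by Trypan blue staining, and EC50 is reported in µM.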

[2] = tested on: A549; assay: Cytotoxicity against human A549 cells assessed as cell viability by tryptan blue staining method; type: functional, cell-based
Outline: (§2)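 Human cancer lines PC-3 (prostate), A549 (lung) and MCF-7 (breast) were treated with compound. Viability was assessed by Trypan blue staining, and EC50 is reported in µM.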

[3] = Cytotoxicity against human Fb cells assessed as cell viability by tryptan blue staining method; type: cell-based; outline: as §1
[4] = tested on: PC-3; assay: Cytotoxicity against human PC3 cells assessed as cell viability by tryptan blue staining method; type: functional, cell-based; outline: as §2
[5] = tested on: MCF7; assay: Cytotoxicity against human MCF7 cells assessed as cell viability by tryptan blue staining method; type: functional, cell-based; outline: as §2
[6] = Cytotoxicity against human Hc cells assessed as cell viability by tryptan blue staining method; type: cell-based; outline: as §1
[7] = Cytotoxicity against human IE cells assessed as cell viability by tryptan blue staining method; type: cell-based; outline: as §1
[8] = tested on: Human gammaherpesvirus 4; assay: Inhibition of TPA-induced EBV-EA activation in Raji cells; type: functional, organism-based; details: human gammaherpesvirus 4, Raji
Outline: (§3)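 TPA-induced EBV-EA activation in Raji cells, with TPA at 32 pmol and test agent at 1000, 500, 100 and 10 mol ratio/TPA. EA-positive cells are expressed relative to the positive control (TPA alone, 100%). An IC50 in µM is derived from the dose series. Curcumin served as the positive control substance.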

[9] = tested on: Raji; assay: Cell viability in Raji cells at 500 mol ratio/TPA by tryptan blue staining relative to control; type: functional, Homo sapiens
Outline: (§4)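 Raji cells co-treated with test agent and 32 pmol TPA in the EBV-EA activation assay. Doses were 10, 100, 500 or 1000 mol ratio relative to TPA. Viability was scored by Trypan blue staining and given as percent of Raji cells viable.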

[10] = tested on: Human gammaherpesvirus 4; assay: Inhibition of TPA-induced EBV-EA activation in Raji cells at 10 mol ratio/TPA relative to control; type: functional; outline: as §3
[11] = tested on: Human gammaherpesvirus 4; assay: Inhibition of TPA-induced EBV-EA activation in Raji cells at 100 mol ratio/TPA relative to control; type: functional; outline: as §3
[12] = tested on: Human gammaherpesvirus 4; assay: Inhibition of TPA-induced EBV-EA activation in Raji cells at 1000 mol ratio/TPA relative to control; type: functional; outline: as §3
[13] = tested on: Human gammaherpesvirus 4; assay: Inhibition of TPA-induced EBV-EA activation in Raji cells at 500 mol ratio/TPA relative to control; type: functional; outline: as §3
[14] = tested on: Raji; assay: Cell viability in Raji cells at 10 mol ratio/TPA by tryptan blue staining relative to control; type: functional, Homo sapiens; outline: as §4
[15] = tested on: Raji; assay: Cell viability in Raji cells at 1000 mol ratio/TPA by tryptan blue staining relative to control; type: functional, Homo sapiens; outline: as §4
[16] = tested on: Raji; assay: Cell viability in Raji cells at 100 mol ratio/TPA by tryptan blue staining relative to control; type: functional, Homo sapiens; outline: as §4

Row | IC50 [8] [µM] | SMILES | EC50 [1] [µM] | EC50 [2] [µM] | EC50 [3] [µM] | EC50 [4] [µM] | EC50 [5] [µM] | EC50 [6] [µM] | EC50 [7] [µM] | Activity [9] [%] | EBV-EA positive cells % [10] [%] | EBV-EA positive cells % [11] [%] | EBV-EA positive cells % [12] [%] | EBV-EA positive cells % [13] [%] | Activity [14] [%] | Activity [15] [%] | Activity [16] [%]
1 | – | CO[C@@]12[C@H](COC(N)=O)C3=C(C(=O)C(C)=C(N)C3=O)N1C[C@@H]1N[C@@H]12 [MITOMYCIN] | 2.1 | 0.43 | 0.93 | 0.14 | 0.96 | 1.46 | 1.46 | – | – | – | – | – | – | – | –
2 | 345 | COc1cc(/C=C/C(=O)CC(=O)/C=C/c2ccc(O)c(OC)c2)ccc1O [CURCUMIN] | – | – | – | – | – | – | – | – | – | – | – | – | – | – | –
3 | 34.9 | CC(O)c1cc2c(o1)C(=O)c1cccc(O)c1C2=O (centres undefined) | 89.3 | 3.24 | 45.4 | 0.56 | 8.5 | 89.3 | 158 | 70 | 52.9 | 20.7 | 0 | 6.2 | >80 | 60 | >80
4 | 38.9 | C[C@@H](O)c1cc2c(o1)C(=O)c1cccc(O)c1C2=O | 65.9 | 3 | 39.7 | 0.93 | 9.3 | 29.8 | 39.7 | >80 | 59.4 | 24.7 | 0 | 9.7 | >80 | 70 | >80
5 | 33.2 | C[C@H](O)c1cc2c(o1)C(=O)c1cccc(O)c1C2=O | 29.7 | 0.96 | 11.1 | 0.14 | 3.5 | 11.1 | 54.5 | 60 | 50 | 16.9 | 0 | 4.4 | >80 | 60 | >80
6 | 210 | CC1(C)CCC2=C(O1)c1ccccc1C(=O)C2=O [LAPACHONE] | – | – | – | – | – | – | – | >80 | 73.1 | 50.4 | 4.7 | 21.7 | >80 | 50 | >80

Row | SMILES | IC50 [8] [µM] | EC50 [1] [µM] | EC50 [2] [µM] | EC50 [3] [µM] | EC50 [4] [µM] | EC50 [5] [µM] | EC50 [6] [µM] | EC50 [7] [µM] | Activity [9] [%] | EBV-EA positive cells % [10] [%] | EBV-EA positive cells % [11] [%] | EBV-EA positive cells % [12] [%] | EBV-EA positive cells % [13] [%] | Activity [14] [%] | Activity [15] [%] | Activity [16] [%]
7 | CC(C)=CCC1=C(O)C(=O)c2ccccc2C1=O [LAPACHOL] | 311 | – | – | – | – | – | – | – | 60 | 86.6 | 65.2 | 8.9 | 32.8 | >80 | 50 | >80
